OX1R antag-1 = OX1R (human) antagonism; OX1R-expressing cells, FRET antagonist read-out; inhibition, % at 6.6 µM; hit rate 1.8% among 330,000; in the data active means inhibition mostly above about 38%, no sharp cut-off; inactive means mostly below about 40%
Target sequence (O43613 whole entry, looked up): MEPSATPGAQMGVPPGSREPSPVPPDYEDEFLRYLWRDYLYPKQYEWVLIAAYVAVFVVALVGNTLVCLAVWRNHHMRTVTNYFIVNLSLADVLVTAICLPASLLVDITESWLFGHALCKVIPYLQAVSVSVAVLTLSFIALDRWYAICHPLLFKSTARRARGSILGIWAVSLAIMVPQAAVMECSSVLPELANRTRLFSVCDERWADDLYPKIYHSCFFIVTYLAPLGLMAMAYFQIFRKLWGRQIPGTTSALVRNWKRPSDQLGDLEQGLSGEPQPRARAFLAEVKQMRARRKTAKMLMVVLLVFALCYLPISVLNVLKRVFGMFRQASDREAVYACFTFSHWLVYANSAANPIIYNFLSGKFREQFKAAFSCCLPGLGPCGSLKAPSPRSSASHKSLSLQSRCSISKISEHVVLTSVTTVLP
OX1R antag-2 = human HCRTR1 antagonism | CHO/OX1R cells, Fluo-8 calcium fluorescence, orexin A | hit rate 0.43% among 330,000 | O43613 | inhibition, % at 5 µM;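 active means inhibition above its plate's threshold, mean inhibition of all tested compounds on the plate plus 3 SD, cut at about 37% in these data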
CHO parental Ca = signal in parental CHO cells, OX1R antagonist counter-screen; AID 463079; inhibition, % at 5.6 µM; parental CHO-K1, ATP-induced calcium, Fluo-8 fluorescence; hit rate 0.63% among 330,000;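 active means inhibition above that plate's mean sample inhibition plus 3 SD, cut at about 26% in these data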
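Material – parental CHO cells · Reagent – ATP stimulus · Compound – single nominal dose of 5.6 µM per compound · Detection – Fluo-8 fluorescence · Read-out basis – percent inhibition of calcium signal · Controls – ATP-challenged DMSO wells low, unchallenged DMSO wells high · Repeats – no replicates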
TAAR1 ag = agonists of human TAAR1 | CHO RD-HGA16 TAAR1, Fluo-8 calcium fluorescence; vehicle wells 0%, saturating PEA agonist 100% | activation, % at 3 µM | hit rate 0.99% among 360,000 | AID 624467;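 active means activation above the mean activation of all test compounds in the run plus 3 SD, cut at about 38% in these data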
Target sequence (Q96RJ0 whole entry, looked up): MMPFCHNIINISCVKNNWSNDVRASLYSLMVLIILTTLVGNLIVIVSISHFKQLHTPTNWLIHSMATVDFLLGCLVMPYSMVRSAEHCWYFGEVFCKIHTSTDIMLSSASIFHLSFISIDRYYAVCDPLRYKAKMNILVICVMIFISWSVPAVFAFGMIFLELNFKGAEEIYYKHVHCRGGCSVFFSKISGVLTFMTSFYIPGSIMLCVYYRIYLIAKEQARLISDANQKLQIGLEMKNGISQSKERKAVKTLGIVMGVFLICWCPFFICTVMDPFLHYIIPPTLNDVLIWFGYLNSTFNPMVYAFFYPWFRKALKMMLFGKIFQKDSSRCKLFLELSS
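Test system: RD-HGA16 (CHO) cells co-expressing Gα16 and hTAAR1 / Benchmarks: DMSO vehicle as 0%, PEA at EC100 as 100% / Repeats: no replicates (n 1) / Measure: % activation from peak over basal fluorescence ratio, DMSO-to-PEA scaled / Timing: 17-24 h plating, Fluo-8 75 min 37 °C, 30 min RT / Technique: kinetic Fluo-8 calcium fluorescence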
TAAR1 antagonist = antagonists of human TAAR1 | Q96RJ0 | CHO RD-HGA16 TAAR1, Fluo-8 calcium fluorescence, antagonist | inhibition, % at 3 µM | hit rate 1.5% among 360,000 | AID 624466;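 active means inhibition above a per-plate cutoff, the mean inhibition of test compounds on that plate plus 3 SD, cut at about 49% in these data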
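Material: RD-HGA16 CHO cells with stable hTAAR1 and Gα16; Dosing: single nominal final test compound concentration of 3 µM; Schedule: seeding 17-24 h prior, 75-min 37 °C, 30-min RT dye loading; Detection: kinetic Fluo-8 calcium fluorescence measurement; Measure: % inhibition from peak post-agonist over basal fluorescence ratio; Benchmarks: vehicle and agonist controls.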
nonsel antag count = counter-screen for TAAR1 antagonists: nonselective antagonists. hit rate 77% among 2,400. shares compounds with TAAR1 antagonist. inhibition, % at 3 µM. counterscreen cell line, calcium fluorescence, antagonist mode; in the data active means inhibition above about 22%;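 further: CHO-Ga16 host cells stimulated with ATP at an EC80 level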
TAAR1 antag conf = confirmation of human TAAR1 antagonists; inhibition, % at 3 µM; AID 651785; TAAR1-expressing cells, fluorescence antagonist read-out; shares compounds with TAAR1 antagonist; hit rate 40% among 2,400; in the data active means inhibition above about 49%;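 further: CHO-Ga16 host cells challenged with agonist PEA near its EC80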
Ga16 nonsel ag = nonselective Ga16 agonism, counter-screen; activation, % at 3 µM; shares compounds with TAAR1 antagonist; AID 651953; Ga16-expressing cells, calcium fluorescence, agonist counterscreen; hit rate 18% among 2,400; in the data active means activation above about 12%
TAAR1 ag count = activates human TAAR1 in antagonist counter-screen | AID 651955 | shares compounds with TAAR1 antagonist | activation, % at 3 µM | hit rate 2% among 2,400 | hTAAR1 cell line, fluorescence activation, agonist mode; in the data active means activation above about 37%;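 further: CHO cells stably expressing TAAR1 with calcium dye readout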
Each line names hits and unclear results; the compound was inactive in the other large screens (follow-up assays come after a bar, where shown). Most compounds without a hit are left out; they make up all but 3.9% or so of the library.

COCCNc1nc(Oc2ccc(NC(C)=O)cc2)c2sc(-c3ccccc3)cc2n1	TAAR1 antagonist 55.1 (no result: OX1R antag-1, OX1R antag-2, CHO parental Ca) | nonsel antag count 51.9 | TAAR1 antag conf 50.4 | Ga16 nonsel ag inactive | TAAR1 ag count inactive
O=C(NCc1cccs1)C1CCC(CNS(=O)(=O)c2ccc(Br)s2)CC1 (stereo unspecified)	TAAR1 antagonist 57 | nonsel antag count inactive | TAAR1 antag conf 53 | Ga16 nonsel ag inactive | TAAR1 ag count 39
COc1ccc(N(CC(=O)NCCSc2ccccc2)S(=O)(=O)c2ccccc2)cc1	TAAR1 antagonist 65.3 | nonsel antag count 21.6 | TAAR1 antag conf inactive | Ga16 nonsel ag inactive | TAAR1 ag count inactive
NC(=O)C1CCN(C(=O)c2cc(-c3ccc(Cl)cc3)nc3ccccc23)CC1	TAAR1 antagonist 54 | nonsel antag count 23 | TAAR1 antag conf inactive | Ga16 nonsel ag inactive | TAAR1 ag count inactive
COc1cccc(CN(C)C(=O)C(CCSC)NS(=O)(=O)c2ccc3c(c2)OCCO3)c1OC (stereo unspecified)	TAAR1 antagonist 75.0 | nonsel antag count 37.5 | TAAR1 antag conf 62.8 | Ga16 nonsel ag 11.7 | TAAR1 ag count inactive
CCOC(=O)C1=CN(Cc2cccc(-c3cccnc3)c2)S(=O)(=O)N(C)C1C (stereo unspecified)	TAAR1 antagonist 49 | nonsel antag count 21 | TAAR1 antag conf inactive | Ga16 nonsel ag inactive | TAAR1 ag count inactive
Cc1ccccc1S(=O)(=O)N1CCCc2nc(C)c(C)cc21	none (no result: OX1R antag-1, OX1R antag-2, CHO parental Ca)
COc1ccc(S(=O)(=O)Nc2ncccn2)cc1	TAAR1 antagonist 104.7 | nonsel antag count inactive | TAAR1 antag conf inactive | Ga16 nonsel ag inactive | TAAR1 ag count inactive
Cc1ccc(C)c2[nH]c(=O)c(CCNC(=O)c3cc4ccccc4o3)cc12	TAAR1 antagonist 48.8 | nonsel antag count 24.1 | TAAR1 antag conf inactive | Ga16 nonsel ag inactive | TAAR1 ag count inactive
Cc1nc(-c2cccc(NC(=O)COc3ccc(Cl)cc3)c2)cs1	TAAR1 antagonist 54.7 (no result: OX1R antag-1, OX1R antag-2, CHO parental Ca) | nonsel antag count 30.1 | TAAR1 antag conf inactive | Ga16 nonsel ag inactive | TAAR1 ag count inactive
COc1ccc(CCN(C(=O)c2snc(C(N)=O)c2N)C(C(=O)NCC2CCCO2)c2ccc(F)cc2)cc1OC (stereo unspecified)	TAAR1 antagonist 58.4 (no result: OX1R antag-1, OX1R antag-2, CHO parental Ca) | nonsel antag count 30.7 | TAAR1 antag conf inactive | Ga16 nonsel ag inactive | TAAR1 ag count inactive
Cc1ccccc1N1C(=O)c2cccc3cccc(c23)C1=O	none
CC(C)C[C@H](NC(=O)c1nc[nH]c1C(=O)NC(c1ccccc1)c1ccccc1)C(=O)OC(C)(C)C	TAAR1 antagonist 56.2 | nonsel antag count inactive | TAAR1 antag conf inactive | Ga16 nonsel ag inactive | TAAR1 ag count inactive
CCCCN(CC)C(=O)CSc1nc2n[nH]c(C)c2c(=N)n1-c1cccc(C)c1	none
COc1ccc2c(c1)[n+](=O)c(C(C)=O)c(C)n2[O-]	none
O=C(NCCN1CCOCC1)c1c(O)nc2ccccn2c1=O	none
CCCCOc1cccc2c(=O)n(CC(=O)Nc3ccc4c(c3)OCCO4)ccc12	TAAR1 antagonist 71 (no result: OX1R antag-1, OX1R antag-2, CHO parental Ca) | nonsel antag count 43 | TAAR1 antag conf 88 | Ga16 nonsel ag 13 | TAAR1 ag count inactive
Cc1ccc(S(=O)(=O)Nc2ccccc2N=Cc2ccc([N+](=O)[O-])cc2[N+](=O)[O-])cc1	TAAR1 antagonist 64.2 (no result: OX1R antag-1, OX1R antag-2, CHO parental Ca) | nonsel antag count inactive | TAAR1 antag conf inactive | Ga16 nonsel ag inactive | TAAR1 ag count inactive
CC1Cc2ccccc2N1C(=O)CN1CCN(Cc2ccccc2)CC1 (stereo unspecified)	none
O=C(Nc1c(-c2ccc3c(c2)OCO3)[nH][nH]c1=O)c1cccc(C(F)(F)F)c1	none (no result: OX1R antag-1, OX1R antag-2, CHO parental Ca)
CCO[C@H]1OC(C(=O)NCc2nc3ccccc3[nH]2)=C[C@@H](c2csc3ccccc23)[C@@H]1CCCO	TAAR1 antagonist 53.6 | nonsel antag count 25.6 | TAAR1 antag conf inactive | Ga16 nonsel ag inactive | TAAR1 ag count inactive
CC(=O)c1ccccc1OCc1ccc(S(=O)(=O)Cc2ccccc2)cc1	TAAR1 antagonist 74 | nonsel antag count 30 | TAAR1 antag conf inactive | Ga16 nonsel ag inactive | TAAR1 ag count inactive
O=C(Nc1nccs1)c1cc(-c2ccccc2)nc2ccccc12	TAAR1 antagonist 66.0 | nonsel antag count 28.3 | TAAR1 antag conf 54.3 | Ga16 nonsel ag inactive | TAAR1 ag count inactive
O=C(NC1=NCCS1)c1ccc(Cl)cc1	none
C#CCN(Cc1cccc(F)c1)C(=O)c1nnc2c3cc(F)ccc3n(S(=O)(=O)c3ccc(OC)cc3)c2n1	none (no result: OX1R antag-1, OX1R antag-2, CHO parental Ca)
O=S(=O)(NC1CCCCC1)c1cccc(-c2nnc(-c3ccccc3)o2)c1	none
CSCCC(NS(=O)(=O)c1ccc2c(c1)OCCO2)C(=O)N(C)Cc1ccc(C)cc1 (stereo unspecified)	TAAR1 antagonist 63.2 | nonsel antag count 23.2 | TAAR1 antag conf inactive | Ga16 nonsel ag inactive | TAAR1 ag count inactive
Cc1cccn2c(=O)c3cc(C(=O)NCc4ccccc4)c(=N)n(CCCN4CCOCC4)c3nc12	none (no result: OX1R antag-1, OX1R antag-2, CHO parental Ca)
O=C1/C(=C\c2cccc(O)c2)SC(=S)N1Cc1ccccc1	none
CCOc1ccc2[nH]c(=O)c(CN(Cc3cccs3)Cc3nnnn3C(C)(C)CC)cc2c1	TAAR1 antagonist 55 | nonsel antag count inactive | TAAR1 antag conf inactive | Ga16 nonsel ag inactive | TAAR1 ag count inactive
COc1cccc(NC(=O)CN(C)C(=O)CC2CCCCC2)c1	none (no result: OX1R antag-1, OX1R antag-2, CHO parental Ca)
Cc1cccc(O)c1C	none
COc1ccccc1N1C(=O)c2ccc(C(=O)Nc3nccs3)cc2C1=O	none
COc1ccc(C2NC(=S)N(Cc3ccc(Cl)cc3)C(C)=C2C(C)=O)cc1 (stereo unspecified)	none (no result: OX1R antag-1, OX1R antag-2, CHO parental Ca)
COc1ccc(CNC[C@H]2O[C@@H](n3ccc(=O)[nH]c3=O)[C@H](O)[C@@H]2O)cc1	none (no result: OX1R antag-1, OX1R antag-2, CHO parental Ca)
CC(C)(C)NC(=O)C1C(c2ccccc2)=Nc2ccccc2N1C(=O)c1ccc(C(F)(F)F)cc1 (stereo unspecified)	none (no result: OX1R antag-1, OX1R antag-2, CHO parental Ca)
O=S(=O)(NCC[C@@H]1CC[C@H](NS(=O)(=O)c2cccc(F)c2)[C@@H](CO)O1)c1cccc(F)c1	none (no result: OX1R antag-1, OX1R antag-2, CHO parental Ca)
COc1ccc(CCNC(=O)c2cc3c(=O)n4ccccc4nc3n(CC3CCCO3)c2=N)cc1 (stereo unspecified)	none (no result: OX1R antag-1, OX1R antag-2, CHO parental Ca)
CCn1c(Cn2nnc(-c3ccccc3)n2)nnc1SCC(=O)Nc1ccc(C(C)=O)cc1	none
Cc1cccc(N2CCN(S(=O)(=O)c3ccc4[nH]c(=O)ccc4c3)CC2)c1C	TAAR1 antagonist 60.5 | nonsel antag count 35.0 | TAAR1 antag conf inactive | Ga16 nonsel ag inactive | TAAR1 ag count inactive
CC1(C(=O)NS(=O)(=O)C2CC2)CCCN(C(=O)c2c(F)cccc2F)C1 (stereo unspecified)	none (no result: OX1R antag-1, OX1R antag-2, CHO parental Ca)
CC(=O)Nc1ccc(Nc2ncnc3c2cnn3-c2cccc(C)c2)cc1	none

Screening results as filed in PubChem BioAssay.
